In ChEMBL document CHEMBL4602720, “Degradation versus Inhibition: Development of Proteolysis-Targeting Chimeras for Overcoming Statin-Induced Compensatory Upregulation of 3-Hydroxy-3-methylglutaryl Coenzyme A Reductase” (J Med Chem, 2020):
Active and inactive are the calls of the source.

Columns and labels:
[1] = target: T1, Protein cereblon/3-hydroxy-3-methylglutaryl-coenzyme A reductase (Cricetulus griseus) (UniProt P00347+G3H338); assay: Protac activity at CRBN/HMGCR in Insig-1/Insig-2 deficient Chinese hamster SRD15 cells assessed as HMGCR level at 3 uM after 16 hrs by immunoblotting analysis (reference value: 1)
In short: (§1)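 Dose-response in SRD15 cells in Medium A with 5% FBS, 16 h treatment, DMSO final 0.1% or lower. RIPA lysates immunoblotted for HMGCR. HMGCR densitometry normalized to actin, with the DMSO group set to 1. Three repeats. DC50 is taken from a dose-response fit of the semi-quantitative blots, mean of 3 independent experiments.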

[2] = target: T1, Protein cereblon/3-hydroxy-3-methylglutaryl-coenzyme A reductase (Cricetulus griseus); assay: Protac activity at CRBN/HMGCR in Insig-1/Insig-2 deficient Chinese hamster SRD15 cells assessed as induction of HMGCR degradation at 1 uM after 16 hrs by immunoblotting analysis relative to control; in short: as §1
[3] = target: T2, Protein cereblon/3-hydroxy-3-methylglutaryl-coenzyme A reductase (Homo sapiens) (UniProt P04035+Q96SW2); assay: Protac activity at human Flag-tagged CRBN/Myc-tagged HMGCR expressed in HEK293T cells assessed as induction of HMGCR immunoprecipitation at 1 uM preincubated for 16 hrs followed by MG132 addition addition and measured after 5 hrs in presence of MG132 by Western blot analysis; type: cell-based; settings: HEK-293T
[4] = target: T3, 3-hydroxy-3-methylglutaryl-coenzyme A reductase (Homo sapiens) (UniProt P04035); assay: Inhibition of GFP-labelled HMGCR (unknown origin) expressed in lentivirus Chinese hamster SRD15 cells assessed as reduction in cholesterol biosynthesis at 1 uM after 16 hrs by Hoechst staining based laser-scanning microscopic method; type: cell-based
T3 sequence (whole entry): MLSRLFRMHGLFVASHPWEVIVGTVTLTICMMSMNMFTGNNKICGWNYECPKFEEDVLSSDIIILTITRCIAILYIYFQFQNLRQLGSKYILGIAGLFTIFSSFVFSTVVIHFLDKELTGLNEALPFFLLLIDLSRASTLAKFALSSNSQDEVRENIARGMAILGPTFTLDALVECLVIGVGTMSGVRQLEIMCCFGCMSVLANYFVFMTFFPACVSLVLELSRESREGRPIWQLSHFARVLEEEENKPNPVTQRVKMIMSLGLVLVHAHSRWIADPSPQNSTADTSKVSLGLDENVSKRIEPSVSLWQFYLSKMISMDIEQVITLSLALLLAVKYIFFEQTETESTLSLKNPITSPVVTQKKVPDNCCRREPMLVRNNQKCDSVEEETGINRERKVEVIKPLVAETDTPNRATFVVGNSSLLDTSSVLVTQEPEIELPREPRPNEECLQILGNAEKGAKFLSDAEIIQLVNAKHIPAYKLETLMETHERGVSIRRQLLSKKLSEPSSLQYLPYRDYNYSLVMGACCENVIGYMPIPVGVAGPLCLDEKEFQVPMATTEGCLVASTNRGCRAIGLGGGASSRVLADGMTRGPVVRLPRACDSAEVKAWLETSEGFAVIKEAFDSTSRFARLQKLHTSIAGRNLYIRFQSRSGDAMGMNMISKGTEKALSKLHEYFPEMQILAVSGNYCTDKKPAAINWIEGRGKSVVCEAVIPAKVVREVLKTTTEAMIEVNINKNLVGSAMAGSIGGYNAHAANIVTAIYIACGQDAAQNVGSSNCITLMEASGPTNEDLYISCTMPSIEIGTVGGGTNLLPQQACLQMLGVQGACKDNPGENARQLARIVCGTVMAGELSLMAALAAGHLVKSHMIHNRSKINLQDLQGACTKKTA

[5] = target: T1, Protein cereblon/3-hydroxy-3-methylglutaryl-coenzyme A reductase (Cricetulus griseus); assay: Protac activity at CRBN/HMGCR in Insig-1/Insig-2 deficient Chinese hamster SRD15 cells assessed as HMGCR level at 1 uM after 16 hrs in presence of 1 uM pomalidomide by immunoblotting analysis (reference value: 1)
[6] = target: T1, Protein cereblon/3-hydroxy-3-methylglutaryl-coenzyme A reductase (Cricetulus griseus); assay: Protac activity at CRBN/HMGCR in Insig-1/Insig-2 deficient Chinese hamster SRD15 cells assessed as HMGCR level at 1 uM after 16 hrs in presence of 0.1 uM pomalidomide by immunoblotting analysis (reference value: 1)
Target sequence in this assay (G3H338 1-445 partner): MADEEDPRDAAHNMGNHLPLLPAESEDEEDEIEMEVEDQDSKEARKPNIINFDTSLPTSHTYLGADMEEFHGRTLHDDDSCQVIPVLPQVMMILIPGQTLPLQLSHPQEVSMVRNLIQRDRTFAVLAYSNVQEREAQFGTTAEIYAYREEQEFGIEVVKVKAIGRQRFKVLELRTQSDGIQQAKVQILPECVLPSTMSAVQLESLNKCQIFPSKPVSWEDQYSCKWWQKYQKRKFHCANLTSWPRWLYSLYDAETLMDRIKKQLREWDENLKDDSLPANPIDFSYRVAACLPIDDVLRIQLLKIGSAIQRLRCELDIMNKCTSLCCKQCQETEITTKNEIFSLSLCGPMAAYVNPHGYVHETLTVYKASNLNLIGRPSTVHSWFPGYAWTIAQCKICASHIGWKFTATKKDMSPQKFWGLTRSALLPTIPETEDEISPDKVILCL
Target sequence in this assay (P00347 whole entry): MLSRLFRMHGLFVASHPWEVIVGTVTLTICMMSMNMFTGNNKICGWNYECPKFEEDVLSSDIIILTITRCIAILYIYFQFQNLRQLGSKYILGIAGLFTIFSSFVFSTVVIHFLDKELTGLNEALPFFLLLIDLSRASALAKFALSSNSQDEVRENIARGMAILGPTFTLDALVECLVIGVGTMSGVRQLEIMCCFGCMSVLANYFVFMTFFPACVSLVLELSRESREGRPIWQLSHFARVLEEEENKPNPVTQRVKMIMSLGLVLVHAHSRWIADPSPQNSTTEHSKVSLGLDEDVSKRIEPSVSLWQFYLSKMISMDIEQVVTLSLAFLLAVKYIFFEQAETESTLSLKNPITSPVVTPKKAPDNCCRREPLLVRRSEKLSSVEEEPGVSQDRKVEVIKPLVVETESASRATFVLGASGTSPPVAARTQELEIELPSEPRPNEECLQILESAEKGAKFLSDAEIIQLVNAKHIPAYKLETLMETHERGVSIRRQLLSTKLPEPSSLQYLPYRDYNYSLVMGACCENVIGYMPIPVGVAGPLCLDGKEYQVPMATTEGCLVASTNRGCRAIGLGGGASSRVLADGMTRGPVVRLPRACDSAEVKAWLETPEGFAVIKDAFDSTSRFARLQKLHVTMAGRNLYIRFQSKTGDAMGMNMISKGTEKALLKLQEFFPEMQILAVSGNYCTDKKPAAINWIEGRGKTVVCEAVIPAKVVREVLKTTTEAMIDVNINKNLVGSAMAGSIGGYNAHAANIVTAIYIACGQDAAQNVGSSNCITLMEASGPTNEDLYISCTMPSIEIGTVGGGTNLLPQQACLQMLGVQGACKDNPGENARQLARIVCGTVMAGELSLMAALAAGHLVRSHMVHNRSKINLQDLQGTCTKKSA

[7] = target: T2, Protein cereblon/3-hydroxy-3-methylglutaryl-coenzyme A reductase (Homo sapiens); assay: (§2) Protac activity at human Flag-tagged CRBN/T7-tagged HMGCR expressed in Chinese hamster SRD15 cells transfected with HA-tagged ubiquitin assessed as increase in HMGCR immunoprecipitation 1 uM incubated for 16 hrs followed by pomalidomide addition addition and measured after 5 hrs in presence of MG132 by Western blot analysis; type: cell-based
[8] = target: T1, Protein cereblon/3-hydroxy-3-methylglutaryl-coenzyme A reductase (Cricetulus griseus); assay: Protac activity at CRBN/HMGCR in Insig-1/Insig-2 deficient Chinese hamster SRD15 cells assessed as HMGCR level at 0.3 uM after 16 hrs by immunoblotting analysis (reference value: 1); in short: as §1
Target sequence in this assay (G3H338 1-445 partner): as the sequence (G3H338 1-445 partner) above
Target sequence in this assay (P00347 whole entry): as the sequence (P00347 whole entry) above

[9] = target: T1, Protein cereblon/3-hydroxy-3-methylglutaryl-coenzyme A reductase (Cricetulus griseus); assay: Protac activity at CRBN/HMGCR in Insig-1/Insig-2 deficient Chinese hamster SRD15 cells assessed as HMGCR level at 0.01 uM after 16 hrs by immunoblotting analysis (reference value: 1); in short: as §1
Target sequence in this assay (G3H338 1-445 partner): as the sequence (G3H338 1-445 partner) above
Target sequence in this assay (P00347 whole entry): as the sequence (P00347 whole entry) above

[10] = target: T2, Protein cereblon/3-hydroxy-3-methylglutaryl-coenzyme A reductase (Homo sapiens); assay: as §2, with “atorvastatin” for “pomalidomide”; type: cell-based
[11] = Effect on HMGCR mRNA expression in Chinese hamster SRD15 cells at 1 uM after 16 hrs by quantitative real-time PCR analysis; type: ADME, Cricetulus griseus
In short: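 SRD15 cells (Insig-1/Insig-2-deficient CHO-7) in Medium A with 5% FBS, compound for 16 h; Hmgcr mRNA by quantitative real-time PCR in triplicate, comparative CT method normalized to hamster GAPDH, control defined as 1; mean ± s.d., n = 3 independent experiments.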

[12] = target: T1, Protein cereblon/3-hydroxy-3-methylglutaryl-coenzyme A reductase (Cricetulus griseus); assay: Protac activity at CRBN/HMGCR in Insig-1/Insig-2 deficient Chinese hamster SRD15 cells assessed as HMGCR level at 1 uM after 16 hrs in presence of 0.3 uM atorvastatin by immunoblotting analysis (reference value: 1)
Target sequence in this assay (G3H338 1-445 partner): as the sequence (G3H338 1-445 partner) above
Target sequence in this assay (P00347 whole entry): as the sequence (P00347 whole entry) above

T2 sequence (Q96SW2 whole entry, looked up, one chain of several): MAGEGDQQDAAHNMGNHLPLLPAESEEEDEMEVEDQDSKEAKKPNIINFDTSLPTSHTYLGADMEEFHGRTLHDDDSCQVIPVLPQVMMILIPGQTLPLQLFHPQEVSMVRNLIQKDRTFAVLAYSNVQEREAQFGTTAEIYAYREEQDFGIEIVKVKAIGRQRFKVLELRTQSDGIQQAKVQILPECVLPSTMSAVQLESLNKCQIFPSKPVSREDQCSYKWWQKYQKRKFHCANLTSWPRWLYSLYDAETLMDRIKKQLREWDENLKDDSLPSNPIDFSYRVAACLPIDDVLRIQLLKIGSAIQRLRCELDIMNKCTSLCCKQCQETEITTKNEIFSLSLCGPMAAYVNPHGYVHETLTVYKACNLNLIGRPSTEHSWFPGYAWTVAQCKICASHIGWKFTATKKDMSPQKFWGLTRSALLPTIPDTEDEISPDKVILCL

With `CC(C)c1c(C(=O)Nc2ccccc2)c(-c2cccc(OCCCc3cn(CCOCCOCCOCCOCCNc4cccc5c4C(=O)N(C4CCC(=O)NC4=O)C5=O)nn3)c2)c(-c2ccc(F)cc2)n1CC[C@@H](O)C[C@@H](O)CC(=O)O` (some centres not stated) the fold change (FC) [1] was 0.3, the Activity [2] was 70% and the Activity [3] was “Active”. For the same compound, the inhibition [4] was “Active”, the fold change (FC) [5] was 1 and the fold change (FC) [6] was 0.4. For the same compound, the Activity [7] was “inactive”, the fold change (FC) [8] was 0.4 and the fold change (FC) [9] was 0.8. For the same compound, the Activity [10] was “inactive”, the Activity [11] was “Non-Toxic” and the fold change (FC) [12] was 1.
